Legend:
Format in all cases: functional, organism-based
Influenza A virus [1] = assay: Antiviral activity against influenza A (A/Singapore/91/2009 (H1N1)) virus after 30 mins by NA-star substrate based chemiluminescent assay; conditions: 0.5 h
How it was run: (§1)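 Titrated virus in NA-Star buffer (26 mM MES, 4 mM CaCl2, pH 6.0) was preincubated with ten half-log inhibitor dilutions (0.03–1,000 nM final) for 30 min at 37°C, then with substrate for 30 min at room temperature. Accelerator solution was added and luminescence read for 0.1 s. IC50 came from a Vmax·[1−x/(K+x)] fit, mean of ≥3 experiments.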

Influenza A virus [2] = assay: Antiviral activity against influenza A (A/Washington/10/2008 (H1N1)) virus after 16 to 18 hrs by fetuin substrate based colorimetric assay
How it was run: (§2)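 Colorimetric NA inhibition with fetuin substrate. Virus was diluted in NA-Star buffer (26 mM MES, 4 mM CaCl2, pH 6.0) to give OD549 of 0.4–0.8 after 18 h. It was preincubated with ten half-log inhibitor dilutions (0.03–1,000 nM final) for 1 h at 37°C, then with fetuin (5.5 mg/ml final) for 16–18 h at 37°C. Released sialic acid was read at 549 nm after periodate/TBA reaction and butanol extraction. IC50 came from a Vmax·[1−x/(K+x)] fit, mean of ≥2 experiments.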

Influenza A virus [3] = assay: Antiviral activity against influenza A (A/Washington/10/2008 (H1N1)) virus after 30 mins by NA-star substrate based chemiluminescent assay; conditions: 0.5 h; how it was run: as §1
Influenza A virus [4] = assay: Antiviral activity against influenza A (A/Singapore/91/2009 (H1N1)) virus after 16 to 18 hrs by fetuin substrate based colorimetric assay; how it was run: as §2
Influenza A virus [5] = assay: Antiviral activity against influenza A (A/North Carolina/02/2009 (H1N1)) virus after 30 mins by MUNANA substrate based fluorometric assay; conditions: 0.5 h
How it was run: (§3)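 Fluorometric NA inhibition with MUNANA (100 μM final). Titrated virus in NA-Star buffer (26 mM MES, 4 mM CaCl2, pH 6.0) was preincubated with ten half-log inhibitor dilutions (0.03–1,000 nM final) for 30 min at 37°C, then with substrate for 30 min at 37°C. The reaction was stopped with 0.1 M glycine in 25% ethanol, pH 10.7, and 4-methylumbelliferone was read at ex 365/em 450 nm. IC50 came from a Vmax·[1−x/(K+x)] fit, mean of ≥3 experiments.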

Influenza A virus [6] = assay: Antiviral activity against influenza A (A/New York/18/2009 (H1N1)) virus after 30 mins by MUNANA substrate based fluorometric assay; conditions: 0.5 h; how it was run: as §3
Influenza A virus [7] = assay: Antiviral activity against influenza A (A/Washington/10/2008 (H1N1)) virus after 30 mins by MUNANA substrate based fluorometric assay; conditions: 0.5 h; how it was run: as §3
Influenza A virus [8] = assay: Antiviral activity against influenza A (A/Singapore/91/2009 (H1N1)) virus after 30 mins by MUNANA substrate based fluorometric assay; conditions: 0.5 h; how it was run: as §3
Influenza A virus [9] = assay: Antiviral activity against influenza A (A/Washington/29/2009 (H1N1)) virus after 16 to 18 hrs by fetuin substrate based colorimetric assay; how it was run: as §2
Influenza A virus [10] = assay: Antiviral activity against influenza A (A/New York/18/2009 (H1N1)) virus after 16 to 18 hrs by fetuin substrate based colorimetric assay; how it was run: as §2
Influenza A virus [11] = assay: Antiviral activity against influenza A (A/New York/18/2009 (H1N1)) virus after 30 mins by NA-star substrate based chemiluminescent assay; conditions: 0.5 h; how it was run: as §1
Influenza A virus [12] = assay: Antiviral activity against influenza A (A/North Carolina/02/2009 (H1N1)) virus after 30 mins by NA-star substrate based chemiluminescent assay; conditions: 0.5 h; how it was run: as §1
Influenza A virus [13] = assay: Antiviral activity against influenza A (A/Washington/29/2009 (H1N1)) virus after 30 mins by MUNANA substrate based fluorometric assay; conditions: 0.5 h; how it was run: as §3
Influenza A virus [14] = assay: Antiviral activity against influenza A (A/Washington/29/2009 (H1N1)) virus after 30 mins by NA-star substrate based chemiluminescent assay; conditions: 0.5 h; how it was run: as §1
Influenza A virus [15] = assay: Antiviral activity against influenza A (A/North Carolina/02/2009 (H1N1)) virus after 16 to 18 hrs by fetuin substrate based colorimetric assay; how it was run: as §2

Row | Compound | IC50 (Influenza A virus [1]) [nM] | IC50 (Influenza A virus [2]) [nM] | IC50 (Influenza A virus [3]) [nM] | IC50 (Influenza A virus [4]) [nM] | IC50 (Influenza A virus [5]) [nM] | IC50 (Influenza A virus [6]) [nM] | IC50 (Influenza A virus [7]) [nM] | IC50 (Influenza A virus [8]) [nM] | IC50 (Influenza A virus [9]) [nM] | IC50 (Influenza A virus [10]) [nM] | IC50 (Influenza A virus [11]) [nM] | IC50 (Influenza A virus [12]) [nM] | IC50 (Influenza A virus [13]) [nM] | IC50 (Influenza A virus [14]) [nM] | IC50 (Influenza A virus [15]) [nM]
1 | C/C=C\[C@@H]1C[C@H](C(=O)O)N[C@H]1[C@@H](NC(C)=O)[C@](C)(CCC)OC | 0.27 | 1.03 | 0.16 | 1.4 | 0.51 | 0.74 | 0.51 | 0.46 | 1.31 | 0.9 | 0.43 | 0.18 | 0.53 | 0.35 | 0.75
2 | CO[C@@H]([C@@H]1OC(C(=O)O)=C[C@H](NC(=N)N)[C@H]1NC(C)=O)[C@H](O)CO [LANINAMIVIR] | 0.3 | 0.79 | 0.14 | 0.9 | 0.61 | 0.96 | 0.53 | 0.51 | 1.57 | 0.74 | 0.49 | – | 0.74 | 0.49 | 0.86
3 | CCC(CC)[C@H](NC(C)=O)[C@@H]1[C@H](O)[C@@H](C(=O)O)C[C@H]1NC(=N)N [PERAMIVIR ANHYDROUS] | 0.11 | 0.75 | 0.11 | 0.55 | 0.19 | 0.32 | 0.18 | 0.14 | 0.49 | 0.41 | 0.12 | 0.08 | 0.2 | 0.14 | 0.7

— ChEMBL document CHEMBL1649328, “Assessment of pandemic and seasonal influenza A (H1N1) virus susceptibility to neuraminidase inhibitors in three enzyme activity inhibition assays” (Antimicrob Agents Chemother, 2010)
